Source: PubChem
Sampled rows, rich in hits. Any-hit rate of the full collection: about 2.5%.
SENP8 block-1 – human SENP8 protease inhibitors, primary screen, biochemical, fluorescence, Nedd8 protein substrate, uHTS; recombinant SENP8; inhibition, % at 20 µM; hit rate 0.64% among 360,000; AID 602440, 2012; in the data active = inhibition mostly above about 40%, no sharp cut-off; inactive = mostly below about 27%
Target sequence (Q96LD8 whole entry, looked up): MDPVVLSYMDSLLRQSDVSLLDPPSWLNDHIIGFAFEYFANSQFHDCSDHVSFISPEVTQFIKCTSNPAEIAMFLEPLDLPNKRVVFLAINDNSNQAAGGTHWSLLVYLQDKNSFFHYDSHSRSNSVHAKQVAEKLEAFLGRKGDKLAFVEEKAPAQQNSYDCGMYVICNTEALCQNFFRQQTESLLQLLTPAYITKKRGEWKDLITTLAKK
SENP8 block-2 – SENP8 protease inhibitors, primary screen, biochemical, luminescence; purified SENP8, Z-RLRGG-aminoluciferin cleavage; hit rate 1.2% among 330,000; Sentrin-specific protease 8 (Homo sapiens), Q96LD8; AID 2540, 2010; inhibition, % at 10 µM; in the data active = inhibition above about 50%
SENP7 inh – SENP7 protease inhibitors, primary screen, biochemical, luminescence, uHTS; Sentrin-specific protease 7 (Homo sapiens), Q9BQF6; hit rate 1.5% among 330,000; recombinant SENP7, Z-RLRGG-aminoluciferin luminescence, 40 min; inhibition, % at 5 µM;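 active = inhibition above about 50% at the single test dose, limit read from the data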;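 note: plate controls were DMSO with enzyme for no effect and no enzyme buffer wells for full effect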
SENP6 inh – SENP6 protease inhibitors, primary screen, biochemical, luminescence, uHTS. Sentrin-specific protease 6 (Homo sapiens), Q9GZR1. Recombinant SENP6 catalytic domain, aminoluciferin luminescence. inhibition, % at 10 µM. hit rate 1.8% among 330,000. AID 2599, 2010;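 active = inhibition above about 50% at the single tested dose, limit read from the data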;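 note: plate controls were DMSO wells with enzyme for no effect and DMSO wells lacking enzyme for full effect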
SENP1 inh – human SENP1 catalytic domain inhibitors, primary screen, biochemical, FRET, uHTS. Sentrin-specific protease 1 (Homo sapiens), Q9P0U3. recombinant SENP1 catalytic domain, CyPet-SUMO1-YPet FRET cleavage. inhibition, % at 10 µM. hit rate 0.21% among 360,000;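 active = inhibition at least 30% at 10 µM, raw YFP signal under a set limit, fluorescence ratio 0.5 to 1.5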;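 note: 0% = enzyme with DMSO and 100% = no enzyme wells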
Target sequence (Q9P0U3 419-644 limits assumed): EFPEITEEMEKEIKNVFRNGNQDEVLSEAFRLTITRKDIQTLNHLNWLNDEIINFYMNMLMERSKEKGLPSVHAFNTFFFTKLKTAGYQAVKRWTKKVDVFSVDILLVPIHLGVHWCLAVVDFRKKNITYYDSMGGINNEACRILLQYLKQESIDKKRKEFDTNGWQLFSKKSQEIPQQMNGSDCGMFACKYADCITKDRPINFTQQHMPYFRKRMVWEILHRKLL
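Assay system – human recombinant His6-tagged SENP1 catalytic domain enzyme · Input – SENP1 enzyme, 20 pM final · Buffer or medium – Tris pH 8 buffer plus EDTA, NaCl, BME, BSA, NP40, catalase · Schedule – 50 min reaction at room temperature · Technique – FRET read of cyan and yellow fluorescence · Control set – no-enzyme wells low, DMSO-plus-enzyme wells high control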
SENP8 confirm – SENP8 protease inhibitors, retest, confirmation, biochemical, luminescence, single concentration. Recombinant SENP8, Z-RLRGG-aminoluciferin luminescence, 60 min. shares compounds with SENP7 inh. hit rate 40% among 6,200. inhibition, % at 12.5 µM. AID 488912, 2010;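 active = mean inhibition across replicates above about 50%, limit read from the data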
SENP6 confirm – SENP6 protease inhibitors, confirmation, biochemical, luminescence, single concentration; shares compounds with SENP7 inh; hit rate 58% among 6,200; inhibition, % at 12.5 µM; recombinant SENP6, Z-RLRGG-aminoluciferin luminescence; AID 488915, 2010
SENP7 conf – SENP7 protease inhibitors, retest, confirmation, biochemical, luminescence, single concentration; shares compounds with SENP7 inh; recombinant SENP7, Z-RLRGG-aminoluciferin luminescence, 40 min; inhibition, % at 12.5 µM; hit rate 69% among 6,200; AID 488917, 2010
Casp3 select – caspase-3 protease inhibitors, confirmation, selectivity assay for SENP inhibitor project, biochemical, single concentration. shares compounds with SENP7 inh. purified caspase-3, Z-DEVD-aminoluciferin luminescence, 60 min. inhibition, % at 12.5 µM. hit rate 60% among 6,200;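 active = mean inhibition above about 50%, limit read from the data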;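 note: plate controls were enzyme with DMSO for no effect and wells without caspase-3 for full effect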
Target sequence (P42574 28-227 limits assumed): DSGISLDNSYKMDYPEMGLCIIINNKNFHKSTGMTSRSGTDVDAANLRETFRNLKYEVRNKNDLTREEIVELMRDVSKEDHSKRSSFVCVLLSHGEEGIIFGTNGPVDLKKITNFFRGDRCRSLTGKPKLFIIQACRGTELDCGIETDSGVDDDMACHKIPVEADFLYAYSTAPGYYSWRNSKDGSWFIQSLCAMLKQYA
SENP luc ctr – interferes with luciferase luminescence in SENP counter-screen; shares compounds with SENP7 inh; Pre-incubated SENP8/Z-RLRGG-aminoluciferin, luciferase luminescence interference; inhibition, % at 12.5 µM; hit rate 39% among 6,200;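 active = mean inhibition above about 50% when retested at one dose, limit read from the data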;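 note: plate controls were DMSO wells with completed reaction for no effect and substrate without enzyme for full effect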
Starred values were filed as active, the others as inactive; i = inactive; / = no result shown.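 Rule for the calls, unless noted: active = mean inhibition above about 50% in the one-dose retest (limit read from the data); inactive = the rest.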

SMILES | SENP8 block-1 | SENP8 block-2 | SENP7 inh | SENP6 inh | SENP1 inh | SENP8 confirm | SENP6 confirm | SENP7 conf | Casp3 select | SENP luc ctr
COc1ccc2c(CC(=O)N3CCc4ccccc43)coc2c1 | -3 | 72* | 85* | 85* | -6 | 81* | 81* | 93* | 81* | 61*
O=C(/C=C/c1ccc([N+](=O)[O-])cc1)N1CCN(S(=O)(=O)c2cccs2)CC1 | 8 | 6 | 0 | -1 | 1 | / | / | / | / | /
COc1cccc(C(=O)c2c(-c3ccccc3)ncc3cc(OC)c(OC)cc23)c1 | -6 | / | 1 | / | 1 | / | / | / | / | /
O=S(=O)(c1ccccc1)N(CC(O)CN1CCOCC1)c1ccccc1 (centres undefined) | 10 | 77* | -9 | -12 | 2 | 11 | 10 | 8 | -2 | -5
c1ccc(-c2ccc(-c3ccccn3)s2)nc1 | -418 | 76* | 84* | 83* | -94 | 75* | 81* | 97* | 86* | 21
O=C(CN1C(=O)COc2ccccc2C1=O)c1ccc2c(c1)OCCO2 | 5 | -16 | 4 | 1 | 0 | / | / | / | / | /
N/C(=N\OC(=O)C(c1ccccc1)c1ccccc1)c1ccccn1 | 16 | -5 | 1 | -1 | 2 | / | / | / | / | /
Cc1cc(=O)[nH]c(N/N=C/c2cc(C)n(-c3ccccc3)c2C)n1 | -263 | 36 | 13 | 66* | -1 | 66* | 64* | 87* | 76* | 16
CCN(CC)c1cc(Cl)c2nonc2c1N | 37 | 17 | 10 | 44 | 15 | / | / | / | / | /
CC(C)Cc1cc(C(=O)Nc2ccc(Br)cc2)no1 | 26 | -8 | -4 | 3 | 2 | / | / | / | / | /
N#Cc1c(N2CCOCC2)nsc1-c1ccccc1 | -28 | 25 | 6 | 37 | -1 | / | / | / | / | /
COc1cccc(C(=O)COC(=O)c2cccs2)c1 | 8 | 77* | 86* | 84* | 3 | 1 | 81* | 97* | 84* | 82*
COC(=O)[C@@]12C[C@@H](CC(=O)N3CCN(C(=O)c4ccco4)CC3)C(=O)N(CCc3ccc(OC)c(OC)c3)C1=CCC(C)(C)C2 | 25 | / | / | / | 2 | / | / | / | / | /
O=C1C=C(NCc2ccccc2)c2ccccc2C1=O | -363 | / | / | / | -66 | / | / | / | / | /
COc1cccc(NC(=O)Nc2ccccc2Br)c1 | 4 | 66* | 82* | 90* | 2 | 77* | 78* | 94* | 70* | 36
O=C(COC(=O)c1cccs1)c1ccccc1 | 28 | 79* | 83* | 90* | 2 | 78* | 80* | 96* | 89* | 84*
O=C(COC(=O)Cn1cnc2ccccc21)Nc1cc2c(cc1Cl)C(=O)c1ccccc1C2=O | 16 | 61* | 90* | 71* | 5 | 58* | 67* | 86* | 73* | 14
Cn1c(-c2ccc(Br)o2)nc2cc(Br)ccc21 | -33 | 85* | 83* | 95* | -35 | 8 | 90* | 91* | 89* | 38
Cc1ccc(NC(=O)n2ncc3c(C)cccc32)c(C)c1 | 15 | -12 | 0 | -10 | 4 | / | / | / | / | /
O=C(CCNC(=O)c1ccc([N+](=O)[O-])cc1)Nc1ccc(F)cc1F | 30 | -15 | -3 | -17 | -1 | / | / | / | / | /
COc1ccc(/C=N/Nc2nnc(C)n2N)cc1OC(C)=O | 26 | 3 | -1 | 11 | 4 | / | / | / | / | /
COc1ccc(NS(=O)(=O)c2ccc(Cl)c(C(=O)O)c2)cc1S(=O)(=O)N1CCCCC1 | 5 | -4 | 7 | -1 | 2 | / | / | / | / | /
Cc1ccccc1C(=O)/C(C#N)=N/Nc1c(C)n(C)n(-c2ccccc2)c1=O | 24 | / | / | / | 1 | / | / | / | / | /
Cc1nnc(NC(=O)Nc2cccc(Cl)c2)s1 | 9 | 26 | 47 | 57* | 0 | 31 | 52* | 62* | 56* | 15
COc1cc(O)cc2cc3c(c(O)c12)C(=O)CC(C)(O)O3 (centres undefined) | 11 | 21 | 13 | 58* | -56 | 2 | 9 | 17 | 24 | 30
SMILES | SENP8 block-1 | SENP8 block-2 | SENP7 inh | SENP6 inh | SENP1 inh | SENP8 confirm | SENP6 confirm | SENP7 conf | Casp3 select | SENP luc ctr
Cc1cc(-c2nc3ccccc3[nH]2)ccc1N | -392 | 70* | 91* | 50* | -2 | 87* | 86* | 99* | 93* | 87*
CC(C)(C#N)NC(=O)C1CCCN1S(=O)(=O)c1ccc2ccccc2c1 (centres undefined) | 8 | 4 | -4 | -16 | 5 | / | / | / | / | /
C/C(=N\OC(=O)c1ccc(Br)cc1)c1ccccn1 | 14 | 93* | 97* | 97* | 5 | 43 | 54* | 44 | 46 | 12
COc1ccc(-n2ncc3c(N(C)C4CCCCC4)ncnc32)cc1 | -166 | 43 | 47 | 48 | 1 | / | / | / | / | /
CCOc1ccc(-c2nc3ccccc3c(=O)o2)cc1 | -184 | 22 | 73* | 7 | 1 | 28 | 36 | 46 | 34 | 38
COc1cc2sc3cc(NCc4ccc(C)o4)ccc3c(=O)c2cc1OC | i | 81* | 87* | -23 | -52 | -9 | 56* | 88* | 80* | 62*
COc1ccc(C(=O)C2CC2c2ccc3c(c2)OCO3)cc1 (centres undefined) | -3 | 0 | 4 | -11 | 0 | / | / | / | / | /
COC(=O)C(Cc1ccccc1)OS(N)(=O)=O (centres undefined) | 8 | 5 | -4 | 1 | 4 | / | / | / | / | /
Cc1cc(NS(=O)(=O)c2ccc(NC(=O)COc3ccc(Br)cc3)cc2)nc(C)n1 | 17 | -6 | -5 | 0 | 2 | / | / | / | / | /
CCC(=O)N(C1=C(NC)C(=O)c2ccccc2C1=O)C(C)C | 59* | 3 | 33 | 87* | -1 | 28 | 50 | 23 | 40 | 1
